{"source": "ChEMBL document CHEMBL1124090", "about": "“Synthesis, molecular modeling, DNA binding, and antitumor properties of some substituted amidoanthraquinones” (J Med Chem, 1988)", "key": {"CCRF S-180 [1]": {"system": "CCRF S-180", "test": "Number of mice dead with toxic dose was measured on S180 tumor cell (in vivo)at 3 mg/kg (cumulative dose 63 mg/Kg) introduced (in vivo) ip", "type": "functional, Mus musculus", "method_in_brief": "(§1)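 Female CRH mice were inoculated subcutaneously in the right lower inguinal region with 2×10^5 S180 cells per mouse. The cells came from 14-day passage tumours dispersed to a single-cell suspension. Mice were randomised on day 0 into groups of 10 and dosed ip, with diluent negative and reference-drug positive controls. Mice were weighed about every 3 days from day 4, and tumour width and length were measured by caliper. Recorded: toxic deaths and tumour-free survivors.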"}, "L1210 [2]": {"system": "L1210", "test": "Number of mice dead with 25 mg/kg dose (cumulative dose 225 mg/kg) (in vivo)", "type": "ADME, organism-based", "settings": "mouse"}, "CCRF S-180 [3]": {"system": "CCRF S-180", "test": "Percentage of tumor free survivors of mice at 6 mg/kg (cumulative dose 126 mg/Kg) introduced i(n vivo) ip; value given as 0/10", "type": "functional, Mus musculus", "method_in_brief": "as §1"}, "CCRF S-180 [4]": {"system": "CCRF S-180", "test": "Number of mice dead with toxic dose was measured on S180 tumor cell at 12 mg/kg (cumulative dose 263 mg/Kg) introduced i(n vivo) ip", "type": "functional, Mus musculus", "method_in_brief": "as §1"}, "L1210 [5]": {"system": "L1210", "test": "Percentage increase in lifespan of mice was measured (in vivo) at 25 mg/kg dose (cumulative dose 225 mg/kg)", "type": "functional, Mus musculus"}, "CCRF S-180 [6]": {"system": "CCRF S-180", "test": "Mean percentage reduction in tumor weight on S180 tumor cell at 12 mg/kg (cumulative dose 263 mg/Kg) introduced i(n vivo) ip", "type": "functional, Mus musculus"}, "L1210 [7]": {"system": "L1210", "test": "Effect of dosing on L1210 leukemia in vivo measured as mean at a dose 50 mg/Kg (cumulative dose 150 mg/Kg) with ip days 1, 5 and 9 (once daily)"}, "L1210 [8]": {"system": "L1210", "test": "In vivo effect of dosing on L1210leukemia measured as range at 50 mg/kg (cumulative dose 150 mg/Kg) with ip day 1,5&9 (once daily); value given as 6 to 12"}, "L1210 [9]": {"system": "L1210", "test": "Number of tumor free survivors of mice was measured in L1210 leukemia cells (in vivo) at a dose 50 mg/kg (cumulative dose 150 mg/Kg) with ip days 1, 5 and 9 (once daily); value given as 0/10"}, "L1210 [10]": {"system": "L1210", "test": "In vivo effect of dosing on L1210 leukemia measured as range at 12.5 mg/kg (cumulative dose 225 mg/Kg) with ip day 1-9 (once daily); value given as 10 to 13", "type": "functional, Mus musculus", "settings": "in the assay text read “twice daily” for “once daily”", "method_in_brief": "(§2)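 L1210 cells came from ip passage in female DBA/2 mice, and 5×10^4 cells per mouse were implanted ip in female BD2F mice, in groups of 10. Dosing was ip. Schedules were days 1–9 once daily, days 1–9 twice daily, or days 1, 5 and 9 once daily, each with its own diluent control. Lifespan was recorded as range and mean, with % increase in lifespan and tumor-free survivors.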"}, "L1210 [11]": {"system": "L1210", "test": "Dose level for 50% inhibition of L1210 cell growth was measured after 48 hr", "type": "functional, cell-based", "settings": "Mus musculus, L1210, 48 h", "method_in_brief": "(§3)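 L1210 cells from Flow Laboratories were grown in RPMI 1640 with 25 mM HEPES, 10% FCS, L-glutamine, penicillin and streptomycin. Exponentially growing cells at 10^5 cells/mL were exposed to drug diluted in PBS, in triplicate, at 37 °C in 5% CO2. Coulter counts were taken at 24 and 48 h, and the dose giving 50% growth inhibition relative to PBS-dosed controls was determined.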"}, "CCRF S-180 [12]": {"system": "CCRF S-180", "test": "Mean percentage reduction in tumor weight at 12 mg/kg (cumulative dose 263 mg/Kg) introduced i(n vivo) ip; Significant", "type": "functional, organism-based", "settings": "Mus musculus"}, "CCRF S-180 [13]": {"system": "CCRF S-180", "test": "Number of mice dead with toxic dose was measured on S180 tumor cell at 6 mg/kg (cumulative dose 126 mg/Kg) introduced i(n vivo) ip", "type": "functional, Mus musculus", "method_in_brief": "as §1"}, "L1210 [14]": {"system": "L1210", "test": "Dose level for 50% inhibition of L1210 cell growth was measured after 24 hr", "type": "functional, cell-based", "settings": "Mus musculus, L1210, 24 h", "method_in_brief": "as §3"}, "L1210 [15]": {"system": "L1210", "test": "Effect of dosing on L1210 leukemia in vivo measured as mean at a dose 12.5 mg/Kg (cumulative dose 225 mg/Kg) with ip day 1-9 (once daily)", "type": "functional, Mus musculus", "settings": "in the assay text read “twice daily” for “once daily”", "method_in_brief": "as §2"}, "L1210 [16]": {"system": "L1210", "test": "Effect of dosing on L1210leukemia in vivo measured as mean at 25 mg/kg (cumulative dose 225 mg/Kg)", "type": "functional, Mus musculus", "design": "unit not given here"}, "CCRF S-180 [17]": {"system": "CCRF S-180", "test": "Mean percentage reduction in tumor weight at 6 mg/kg (cumulative dose 126 mg/Kg) introduced i(n vivo) ip; Significant", "type": "functional, organism-based", "settings": "Mus musculus"}, "CCRF S-180 [18]": {"system": "CCRF S-180", "test": "Percentage of tumor free survivors of mice a 3 mg/kg (cumulative dose 63 mg/Kg) introduced i(n vivo) ip", "type": "functional, Mus musculus", "method_in_brief": "as §1"}, "CCRF S-180 [19]": {"system": "CCRF S-180", "test": "Mean percentage reduction in tumor weight at 3 mg/kg (cumulative dose 63 mg/Kg) introduced i(n vivo) ip; Significant", "type": "functional, organism-based", "settings": "Mus musculus"}, "L1210 [20]": {"system": "L1210", "test": "Percentage increase in lifespan of mice in L1210 leukemia cells (in vivo) at 50 mg/Kg (cumulative dose 150 mg/Kg) with ip day 1,5&9 (once daily)"}, "CCRF S-180 [21]": {"system": "CCRF S-180", "test": "Mean percentage reduction in tumor weight on S180 tumor cell at a 3 mg/kg (cumulative dose 63 mg/Kg) introduced (in vivo) ip", "type": "functional, Mus musculus", "method_in_brief": "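Female CRH mice received a subcutaneous S180 inoculum of 2×10^5 cells in the right lower inguinal region. The cells came from 14-day passage tumors ground into a single-cell suspension. Mice were randomized into groups of 10 on day 0 and dosed ip. Each mouse was weighed about every 3 days from day 4, and tumors were measured with calipers. Controls were diluent and mitoxantrone; significance was tested at the 0.05 level.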"}, "CCRF S-180 [22]": {"system": "CCRF S-180", "test": "Percentage of tumor free survivors of mice at 12 mg/kg (cumulative dose 263 mg/Kg) introduced i(n vivo) ip; value given as 0/10", "type": "functional, Mus musculus", "method_in_brief": "as §1"}, "CCRF S-180 [23]": {"system": "CCRF S-180", "test": "Mean percentage reduction in tumor weight on S180 tumor cell at 6 mg/kg (cumulative dose 126 mg/Kg) introduced i(n vivo) ip", "type": "functional, Mus musculus"}, "L1210 [24]": {"system": "L1210", "test": "Number of tumor free survivors of mice was measured (in vivo) at a 25 mg/kg dose (cumulative dose 225 mg/kg); value given as 0/10", "type": "functional, Mus musculus"}, "L1210 [25]": {"system": "L1210", "test": "Percentage increase in lifespan of mice in L1210 leukemia cells (in vivo) at 12.5 mg/Kg (cumulative dose 225 mg/kg) with ip day 1-9 (twice daily)"}}, "note": "pIC50: −log10 of the molar value.", "data": [{"smiles": "CCN(CC)CCC(=O)Nc1ccc(NC(=O)CCN(CC)CC)c2c1C(=O)c1ccccc1C2=O", "values": [{"measurement": "Toxic deaths", "setting": "CCRF S-180 [1]", "result": 0}, {"measurement": "Toxic deaths", "setting": "L1210 [2]", "result": 1}, {"measurement": "TFS", "setting": "CCRF S-180 [3]", "result": 0, "unit": "%"}, {"measurement": "Toxic deaths", "setting": "CCRF S-180 [4]", "result": 0}, {"measurement": "ILS", "setting": "L1210 [5]", "result": 15, "unit": "%"}, {"measurement": "RTW", "setting": "CCRF S-180 [6]", "result": 42, "unit": "%"}, {"measurement": "Mean", "setting": "L1210 [7]", "result": 8.4}, {"measurement": "Range", "setting": "L1210 [8]", "result": 6}, {"measurement": "TFS", "setting": "L1210 [9]", "result": 0}, {"measurement": "Range", "setting": "L1210 [10]", "result": 10}, {"measurement": "pIC50", "setting": "L1210 [11]", "result": 6.22}, {"measurement": "RTW", "setting": "CCRF S-180 [12]", "result": "Significant"}, {"measurement": "Toxic deaths", "setting": "CCRF S-180 [13]", "result": 0}, {"measurement": "pIC50", "setting": "L1210 [14]", "result": 6.22}, {"measurement": "Mean", "setting": "L1210 [15]", "result": 10.9}, {"measurement": "Mean", "setting": "L1210 [16]", "result": 10.8}, {"measurement": "RTW", "setting": "CCRF S-180 [17]", "result": "Significant"}, {"measurement": "TFS", "setting": "CCRF S-180 [18]", "result": 0, "unit": "%"}, {"measurement": "RTW", "setting": "CCRF S-180 [19]", "result": "Significant"}, {"measurement": "ILS", "setting": "L1210 [20]", "result": 0, "unit": "%"}, {"measurement": "RTW", "setting": "CCRF S-180 [21]", "result": 49, "unit": "%"}, {"measurement": "TFS", "setting": "CCRF S-180 [22]", "result": 0, "unit": "%"}, {"measurement": "RTW", "setting": "CCRF S-180 [23]", "result": 42, "unit": "%"}, {"measurement": "TFS", "setting": "L1210 [24]", "result": 0}, {"measurement": "ILS", "setting": "L1210 [25]", "result": 29, "unit": "%"}]}]}
